The values below come from ChEMBL document CHEMBL2385038, “Bioactive dibenzocyclooctadiene lignans from the stems of Schisandra neglecta” (J Nat Prod, 2013).

Each structure is given as a SMILES string.

Data set [1] relates to MCF7. The data set is described as follows: Cytotoxicity against human MCF7 cells after 3 days by MTT assay. It is filed as functional, cell-based. Conditions: MCF7, 72 h. In a few lines: (§1)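 MTT viability assay on NB4 (acute promyelocytic leukemia), A549 (lung adenocarcinoma), SHSY5Y (neuroblastoma), PC3 (prostate) and MCF7 (breast adenocarcinoma) cells, reported as IC50. Paclitaxel was the positive control. Performed in triplicate.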

Data set [2] can be described thus: Cytotoxicity against human SH-SY5Y cells after 3 days by MTT assay. It is filed as functional, cell-based. Conditions: 72 h. A digest of the protocol:
as §1

A short description of data set [3]: Cytotoxicity against human C8166 cells after 3 days by MTT assay. It is filed as cell-based. In a few lines:
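Viability of uninfected C8166 cells was measured by MTT to give CC50, alongside the anti-HIV-1 assay. Performed in triplicate.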

In data set [4] the test system is A549. The data set is described as follows: Cytotoxicity against human A549 cells after 3 days by MTT assay. It is filed as functional, cell-based. The conditions noted are these: A549, 72 h. A digest of the protocol:
as §1

Data set [5] concerns Human immunodeficiency virus 1. The experiment in a line: Antiviral activity against HIV-1 3B infected in human C8166 cells assessed as inhibition of virus-induced cytopathic effect after 3 days by Syncytia Assay. The class given is functional, organism-based. Conditions: Human immunodeficiency virus 1, 3B, C8166, 72 h. A digest of the protocol: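 Inhibition of HIV-1-induced cytopathic effect in C8166 cells, expressed as EC50. Azidothymidine (AZT) served as the positive control. Performed in triplicate.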

Data set [6] in a line: Therapeutic index, ratio of CC50 for human C8166 cells to EC50 for HIV-1 3B. It is filed as cell-based. Conditions: read-out: Ratio CC50/EC50.
The test system of data set [7] is NB-4. The data set is described as follows: Cytotoxicity against human NB4 cells after 3 days by MTT assay. It is filed as functional, cell-based. The conditions noted are these: NB-4, 72 h. A digest of the protocol: as §1
The test system of data set [8] is PC-3. The data set is described as follows: Cytotoxicity against human PC3 cells after 3 days by MTT assay. It is filed as functional, cell-based. The conditions noted are these: PC-3, 72 h. A digest of the protocol:
as §1

Consider `COc1c(O)cc2c(c1OC)-c1c(cc3c(c1OC)OCO3)[C@H](OC(=O)C(C)C)[C@H](C)[C@H](C)C2`, for which the concentration for half-maximal inhibition (IC50) in data set [1], in data set [2], in data set [4], in data set [7] and in data set [8] was more than 10 µM in each case. Moreover, it took 149 µM to reach half-maximal cytotoxicity in data set [3] (CC50 at 72 h). In addition, the concentration for a half-maximal effect (EC50) in data set [5] came to 8.2 µM. Besides, in data set [6], the selectivity ratio is 18.1.

In the case of `COc1c(OC)c(C(=O)O)c2c(c1OC)-c1c(cc3c(c1OC)OCO3)[C@H](O)[C@H](C)[C@H](C)C2`, the half-inhibitory concentration (IC50) was 7.4 µM in data set [1]; more than 10 µM in data set [2]; 6.8 µM in data set [4]; more than 10 µM in data set [7]; more than 10 µM in data set [8]. The cytotoxic concentration (CC50) at 72 h in data set [3] was 86.7 µM. For the same compound, in data set [5], the concentration giving a half-maximal response (EC50) stood at 2.2 µM. Besides, the selectivity ratio in data set [6] came out at 40.3.

Turning to `COc1c(O)c(C(=O)O)c2c(c1OC)-c1c(cc3c(c1OC)OCO3)[C@H](O)[C@H](C)[C@H](C)C2`, the IC50 in data set [1] was more than 10 µM; in data set [2], more than 10 µM; in data set [4], 5.9 µM; in data set [7], more than 10 µM; in data set [8], 9.2 µM. The compound further came in with a 50% cytotoxic concentration (CC50) at 72 h in data set [3] of 75.2 µM. Also, in data set [5], the EC50 amounted to 1.4 µM. The selectivity ratio in data set [6] is 55.3.

On to `COc1c2c(cc(CC(C)=O)c1-c1c(CC(C)=O)cc3c(c1OC)OCO3)OCO2`, for which the IC50 in data set [1] is more than 10 µM; in data set [2] it was 8.2 µM; in data set [4], more than 6.5 µM; in data set [7], 7.3 µM; in data set [8], more than 10 µM. In data set [3], this compound registered a CC50 at 72 h of 54.5 µM. Moreover, the concentration giving a half-maximal response (EC50) in data set [5] is 3.9 µM. In addition, the selectivity ratio in data set [6] turned out to be 14.1.

Regarding `COc1cc(CC(C)=O)c(-c2c(CC(C)=O)cc(OC)c(OC)c2O)c(O)c1OC`, the half-maximal inhibitory concentration (IC50) stood at 7.8 µM in data set [1]; 3.3 µM in data set [2]; 8.6 µM in data set [4]; 2.9 µM in data set [7]; 5.1 µM in data set [8]. The compound further yielded a CC50 at 72 h in data set [3] of 38.8 µM. In addition, the EC50 in data set [5] is 4.2 µM. Further, the selectivity ratio in data set [6] was 9.2.

Regarding `COc1cc2c(c(OC)c1OC)-c1c(cc(OC)c(OC)c1OC)[C@H](OCC(C)C)[C@@H](C)[C@@H](C)C2`, the concentration for half-maximal inhibition (IC50) in data set [1], in data set [2], in data set [4], in data set [7] and in data set [8] was more than 10 µM each time. Also, the CC50 at 72 h in data set [3] is more than 200 µM. The half-maximal effective concentration (EC50) in data set [5] came to 5.9 µM. Besides, the selectivity ratio in data set [6] is more than 33.7.

Regarding `COc1cc2c(c(OC)c1OC)-c1c(cc(O)c(OC)c1OC)[C@H](OCC(C)C)[C@@H](C)[C@@H](C)C2`, the IC50 in data set [1], in data set [2], in data set [4], in data set [7] and in data set [8] was more than 10 µM in each case. The compound also registered a cytotoxic concentration (CC50) at 72 h in data set [3] of more than 200 µM. For the same compound, the EC50 in data set [5] came out at 3.5 µM. Also, the selectivity ratio in data set [6] was more than 58.

In data set [3], `COc1cc2c(c(OC)c1OC)-c1c(cc(O)c(OC)c1OC)C[C@H](C)[C@@](C)(O)C2` returned a CC50 at 72 h of 124 µM. Besides, in data set [5], the EC50 stood at 8.2 µM. In addition, in data set [6], the selectivity ratio was 15.1.

Consider `C/C=C(/C)C(=O)O[C@H]1c2cc(OC)c(OC)c(OC)c2-c2c(cc(OC)c(OC)c2OC)C[C@H](C)[C@]1(C)O`, for which the IC50 in data set [1] is more than 10 µM; in data set [2], 7.8 µM; in data set [4] it was more than 10 µM; in data set [7], more than 10 µM; in data set [8], more than 10 µM. The CC50 at 72 h in data set [3] was 84.7 µM. Moreover, in data set [5], the EC50 amounted to 11.5 µM. Besides, the selectivity ratio in data set [6] is 7.4.

`COc1cc2c(c(O)c1OC)-c1c(cc(OC)c(OC)c1OC)[C@H](OC(=O)c1ccccc1)[C@@H](C)[C@@](C)(O)[C@H]2OC(C)=O`: the IC50 is 9.7 µM in data set [1]; more than 10 µM in data set [2]; more than 10 µM in data set [4]; 7.4 µM in data set [7]; more than 10 µM in data set [8]. In data set [3], this compound returned a CC50 at 72 h of 147 µM. Further, in data set [5], the EC50 came to 8.3 µM. Moreover, the selectivity ratio in data set [6] was 17.8.

Turning to `COc1cc2c(c(OC)c1OC)-c1c3cc4c(c1OC[C@@H](C)[C@@](C)(O)C(=O)O[C@@H]2[C@@](C)(O)[C@@H](C)C3)OCO4`, the midpoint of cytotoxicity in data set [3], the CC50 at 72 h, lay at 186 µM. Further, in data set [5], the concentration for a half-maximal effect (EC50) is 9.8 µM. Also, in data set [6], the selectivity ratio was determined as 18.9.

For the compound `COc1cc2c(c(O)c1OC)-c1c(cc3c(c1OC)OCO3)C[C@H](C)[C@H](C)C2` (racemic), the IC50 in data set [1], in data set [2], in data set [4], in data set [7] and in data set [8] was more than 10 µM each time.

Take `COc1cc2c(c(OC)c1OC)-c1c(cc3c(c1OC)OCO3)[C@H](OC(=O)C=C(C)C)[C@@](C)(O)[C@@H](C)C2` [GOMISIN F]: the concentration for half-maximal inhibition (IC50) in data set [1], in data set [2], in data set [4], in data set [7] and in data set [8] was more than 10 µM throughout. Moreover, half-maximal cytotoxicity in data set [3] (CC50 at 72 h) was put at 61.9 µM. In addition, in data set [5], the concentration giving a half-maximal response (EC50) worked out at 8.3 µM. In data set [6], the selectivity ratio worked out at 7.5.

In the case of `C/C=C(/C)C(=O)O[C@H]1c2cc(OC)c(OC)c(OC)c2-c2c(cc3c(c2OC)OCO3)[C@H](OC(C)=O)[C@H](C)[C@@H]1C` [INTERIOTHERIN C], the concentration for half-maximal inhibition (IC50) in data set [1], in data set [2], in data set [4], in data set [7] and in data set [8] was more than 10 µM throughout.

For the compound `COc1cc2c(c(OC)c1OC)-c1c(cc3c(c1OC)OCO3)[C@H](O)[C@H](C)[C@H](C)C2` [ISOGOMISIN O], the IC50 in data set [1], in data set [2], in data set [4], in data set [7] and in data set [8] was more than 10 µM throughout.

With `COc1c(O)cc2c(c1OC)-c1c(cc(O)c(OC)c1OC)[C@H](OCc1ccccc1)[C@@H](C)[C@@H](C)C2` [MARLIGNAN G], the IC50 in data set [1] was more than 10 µM; in data set [2], more than 10 µM; in data set [4], 8.6 µM; in data set [7], more than 10 µM; in data set [8], 9.5 µM.

For `CC(=O)O[C@H]1C(=O)[C@@]2(C)[C@H]([C@H](OC(=O)c3ccccc3)[C@]3(O)C[C@H](OC(=O)[C@H](O)[C@@H](NC(=O)c4ccccc4)c4ccccc4)C(C)=C1C3(C)C)[C@]1(OC(C)=O)CO[C@@H]1C[C@@H]2O` [PACLITAXEL], the IC50 in data set [2] came out at 0.2 µM; in data set [4], 0.02 µM; in data set [7], 0.03 µM.

Regarding `COc1cc2c(c(OC)c1OC)-c1c(cc3c(c1OC)OCO3)C[C@H](C)[C@H](C)[C@H]2OC(C)=O` [RUBSCHISANTHERIN], the IC50 in data set [1], in data set [2], in data set [4], in data set [7] and in data set [8] was more than 10 µM each time. Besides, the CC50 at 72 h in data set [3] is 85.2 µM. Further, the concentration giving a half-maximal response (EC50) in data set [5] amounted to 4.7 µM. Moreover, the selectivity ratio in data set [6] stood at 18.2.

On to `COc1cc(CO)c(-c2c(C[C@H](C)C(C)=O)cc3c(c2OC)OCO3)c(OC)c1OC` [SCHISPHENONE], for which the IC50 is more than 10 µM in data set [1]; more than 10 µM in data set [2]; more than 10 µM in data set [4]; more than 10 µM in data set [7]; 8.9 µM in data set [8]. The compound also had a cytotoxic concentration (CC50) at 72 h in data set [3] of 156 µM. Besides, in data set [5], the EC50 amounted to 12.7 µM. Besides, the selectivity ratio in data set [6] was determined as 12.3.

Regarding `Cc1cn([C@H]2C[C@H](N=[N+]=[N-])[C@@H](CO)O2)c(=O)[nH]c1=O` [ZIDOVUDINE], the CC50 at 72 h in data set [3] was more than 200 µM. The EC50 in data set [5] stood at 0.034 µM.
